Laboratory results from ChEMBL document CHEMBL3526139, “Clinical pharmacokinetics, metabolism, and drug-drug interaction of carfilzomib” (Drug Metab Dispos, 2013).

Columns and labels:
Cytochrome P450 2C9 [1] = target: T1, Cytochrome P450 2C9 (Homo sapiens, UniProt P11712); assay: Inhibition of CYP2C9 in human liver microsomes using diclofenac as substrate after 5 mins by LC-MS/MS analysis; format: ADME
Summary of the method: (§1)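 Pooled HLM from 16 donors were incubated at 37°C in duplicate with carfilzomib 0.01–10 µM and probe substrate at about its Km. Substrates were phenacetin, amodiaquine, diclofenac, S-mephenytoin, dextromethorphan, testosterone and midazolam. Protein was 0.1 mg/mL, or 0.05 mg/mL with midazolam. Reactions ran 5 min without preincubation, then were quenched with acetonitrile. Metabolites were measured by LC-MS/MS relative to 0.5% acetonitrile controls.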
Target sequence in this assay (P11712 whole entry): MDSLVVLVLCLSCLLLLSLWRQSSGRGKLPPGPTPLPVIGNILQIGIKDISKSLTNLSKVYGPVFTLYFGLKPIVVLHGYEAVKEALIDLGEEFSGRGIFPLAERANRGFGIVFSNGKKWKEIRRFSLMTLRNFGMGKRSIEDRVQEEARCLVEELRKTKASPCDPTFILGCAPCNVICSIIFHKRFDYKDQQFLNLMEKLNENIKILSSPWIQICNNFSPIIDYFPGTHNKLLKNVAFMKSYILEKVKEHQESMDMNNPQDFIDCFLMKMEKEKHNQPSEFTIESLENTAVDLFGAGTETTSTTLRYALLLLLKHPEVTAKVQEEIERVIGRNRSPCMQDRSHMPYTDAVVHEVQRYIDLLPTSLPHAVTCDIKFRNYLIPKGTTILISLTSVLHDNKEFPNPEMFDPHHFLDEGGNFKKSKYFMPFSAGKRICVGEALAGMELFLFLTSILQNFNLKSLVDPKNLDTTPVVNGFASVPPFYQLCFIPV

Cytochrome P450 3A [2] = target: T2, Cytochrome P450 3A (Homo sapiens, UniProt P08684+P20815+Q9HB55+P24462); assay: Drug metabolism in pooled human hepatocytes assessed as disapperance rate at 1 uM by LC-MS/MS analysis in presence of 10 uM CYP3A inhibitor ketoconazole; format: ADME, cell-based, Hepatocyte
Summary of the method: (§2)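 Pooled human hepatocytes in suspension (~0.5 x 10^6 viable cells/mL) were incubated with 1 µM carfilzomib at 37°C under 5% CO2, with or without isoform-selective CYP chemical inhibitors. Reactions were quenched with acetonitrile at 0, 15, 30, 60 and 120 min. Carfilzomib was quantified by non-validated LC-MS/MS after protein precipitation.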

[3] = Drug excretion in urine of iv dosed human patient with relapsed and refractory hematological malignancies assessed as morpholino-hPhe-Leu-Phe-Leu-diol metabolite formation administered on days 1, 2, 8, 9, 15 and 16 of 28-day cycle over 2 to 10 mins by LC-MS/MS analysis; format: ADME, organism-based; conditions: in vivo
Cytochrome P450 2D6 [4] = target: T3, Cytochrome P450 2D6 (Homo sapiens, UniProt P10635); assay: Inhibition of CYP2D6 in human liver microsomes using dextromethorphan as substrate after 5 mins by LC-MS/MS analysis; format: ADME; summary of the method: as §1
Plasma [5] = assay: Drug metabolism in plasma of human multiple myeloma patient assessed as morpholino-hPhe metabolite formation at 15 mg/m'2, iv administered as single dose measured within first 30 mins after end of drug infusion by LC-MS/MS analysis; format: ADME, organism-based; conditions: in vivo, 0.5 h
Summary of the method: (§3)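 Patients with multiple myeloma received a single 15 mg/m2 carfilzomib dose. Plasma was sampled pre-dose, at end of infusion, at 5, 15, 30 min and at 1, 1.5, 2, 4, 6, 24 h. Samples were protein-precipitated and analyzed by LC-MS/MS (metabolites 0.500–500 ng/mL) with deuterated internal standards.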

[6] = Plasma protein binding in iv dosed human multiple myeloma patient at 15 mg/m'2 in first cycle and escalated to 20 mg/m'2 thereafter administered on days 1, 2, 8, 9, 15 and 16 of 28-day cycle over 2 to 10 mins by LC-MS/MS analysis; format: ADME, organism-based; conditions: read-out: PPB (converted)
Summary of the method: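 Plasma taken at end of administration and 5 min after, on Days 1 and 15 of Cycle 1 and Day 15 of Cycle 2, was dialyzed 6 h at 37°C against pH 7.4 sodium phosphate buffer by rapid equilibrium dialysis. Samples were matrix-matched, extracted by acetonitrile precipitation and quantified by LC-MS/MS.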

Cytochrome P450 2C8 = target: T4, Cytochrome P450 2C8 (Homo sapiens, UniProt P10632); assay: Inhibition of CYP2C8 in human liver microsomes using amodiaquine as substrate after 5 mins by LC-MS/MS analysis; format: ADME; summary of the method: as §1
T4 sequence (P10632 whole entry): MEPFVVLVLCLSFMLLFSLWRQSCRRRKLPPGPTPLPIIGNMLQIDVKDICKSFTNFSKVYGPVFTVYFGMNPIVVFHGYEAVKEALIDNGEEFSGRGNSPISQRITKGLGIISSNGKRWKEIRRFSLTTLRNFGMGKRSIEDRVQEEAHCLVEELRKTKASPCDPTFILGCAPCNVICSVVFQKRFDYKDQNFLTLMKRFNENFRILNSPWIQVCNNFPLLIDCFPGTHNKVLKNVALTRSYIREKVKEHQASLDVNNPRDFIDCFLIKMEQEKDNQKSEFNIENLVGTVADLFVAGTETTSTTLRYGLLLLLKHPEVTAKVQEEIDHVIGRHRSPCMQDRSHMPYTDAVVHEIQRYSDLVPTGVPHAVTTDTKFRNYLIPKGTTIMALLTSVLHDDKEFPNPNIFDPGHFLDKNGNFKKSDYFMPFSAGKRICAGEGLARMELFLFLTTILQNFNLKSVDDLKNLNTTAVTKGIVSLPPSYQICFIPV

[7] = Drug excretion in urine of human multiple myeloma patient with normal renal function at 15 mg/m'2, iv on days 1, 2, 8, 9, 15 and 16 of 28-day cycle over 2 to 10 mins by LC-MS/MS analysis relative to total drug dose; format: ADME, organism-based; conditions: read-out: Drug excretion
Summary of the method: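 Urine was collected 0–5 h and 5–24 h after dosing on Cycle 1 Day 1, with acetonitrile added at 25% of sample volume. Carfilzomib and metabolites were quantified by LC-MS/MS (carfilzomib and M15 4.00–2000 ng/mL, M14 10.0–5000 ng/mL) and expressed as percent of dose.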

[8] = Plasma clearance in human patient with relapsed solid tumor at 20 mg/m'2, iv administered on days 1, 2, 8, 9, 15 and 16 of 28-day cycle over 2 to 10 mins measured on day 16 of cycle 1 by LC-MS/MS analysis; format: ADME, organism-based
Summary of the method: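 Patients with relapsed solid tumors (n=3) received carfilzomib IV at 20 mg/m2. Plasma was sampled on Days 1 and 16 of Cycle 1 before dosing, at end of administration, and at 5, 15, 30 min and 1, 2, 4 h after. Samples underwent solid phase extraction and LC-MS/MS with d10-carfilzomib internal standard over 0.100–200 ng/mL. Parameters were derived noncompartmentally (constant IV infusion model) from actual elapsed time from infusion start.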

Cytochrome P450 2D6 [9] = target: T3, Cytochrome P450 2D6; assay: Drug metabolism in pooled human hepatocytes assessed as disapperance rate at 1 uM by LC-MS/MS analysis in presence of 10 uM CYP2D6 inhibitor quinidine; format: ADME, cell-based, Hepatocyte; summary of the method: as §2
Cytochrome P450 2C9 [10] = target: T1, Cytochrome P450 2C9; assay: Drug metabolism in pooled human hepatocytes assessed as disapperance rate at 1 uM by LC-MS/MS analysis in presence of 10 uM CYP2C9 inhibitor sulfaphenazole
Target sequence in this assay (P11712 whole entry, looked up): as the sequence (P11712 whole entry) above

Cytochrome P450 3A [11] = target: T2, Cytochrome P450 3A; assay: Time-dependent inhibition of CYP3A in human liver microsomes preincubated for 30 mins with carfilzomib by LC-MS/MS analysis; format: ADME; conditions: microsomes
Summary of the method: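 Pooled HLM (16 donors) given carfilzomib 0.01–10 µM in duplicate at 37°C with a 30-min preincubation before probe substrate was added. Substrate was set near Km (testosterone Km 100 µM; midazolam Km 3.8 µM). Protein was 0.1 mg/mL, or 0.05 mg/mL with midazolam. Metabolite formation was read by LC-MS/MS after 5 min and expressed relative to 0.5% acetonitrile controls to give IC50.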

Plasma [12] = assay: Drug metabolism in plasma of human multiple myeloma patient assessed as morpholino-hPhe-Leu metabolite formation at 15 mg/m'2, iv administered as single dose measured within first 30 mins after end of drug infusion by LC-MS/MS analysis; format: ADME, organism-based; conditions: in vivo, 0.5 h; summary of the method: as §3
CYP1A2 = assay: Decrease in CYP1A2 gene expression in human hepatocytes at 2.5 uM after 3 days by qPCR analysis; format: ADME, cell-based, Hepatocyte
Summary of the method: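 Hepatocytes were treated 3 days with carfilzomib (0.1–2.5 µM) or 0.08% DMSO, renewed daily. CYP3A mRNA was measured in 3 donors and CYP1A2 mRNA in one additional donor, both by qPCR. Values are triplicate means relative to DMSO.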

T3 sequence (P10635 whole entry, the tested form may be a part): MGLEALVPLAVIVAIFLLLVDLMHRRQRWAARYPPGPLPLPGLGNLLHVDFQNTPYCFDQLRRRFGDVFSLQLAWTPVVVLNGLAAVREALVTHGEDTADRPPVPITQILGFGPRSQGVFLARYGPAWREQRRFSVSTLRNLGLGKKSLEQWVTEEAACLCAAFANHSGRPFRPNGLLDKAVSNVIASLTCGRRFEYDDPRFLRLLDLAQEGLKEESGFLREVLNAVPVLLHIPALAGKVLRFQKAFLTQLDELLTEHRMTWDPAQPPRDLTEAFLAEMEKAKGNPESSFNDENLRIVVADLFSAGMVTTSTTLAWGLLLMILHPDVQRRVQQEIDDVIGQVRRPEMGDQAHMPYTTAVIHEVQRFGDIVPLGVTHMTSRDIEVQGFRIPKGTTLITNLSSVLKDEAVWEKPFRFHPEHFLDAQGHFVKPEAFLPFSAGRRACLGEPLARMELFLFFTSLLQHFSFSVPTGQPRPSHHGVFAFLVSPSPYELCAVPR

IC50 (Cytochrome P450 2C9 [1]): > 10 µM
Drug metabolism (Cytochrome P450 3A [2]): 0.012 min⁻¹
Drug excretion [3]: metabolite_detected
IC50 (Cytochrome P450 2D6 [4]): > 10 µM
Drug metabolism (Plasma [5]): metabolite_detected
fraction unbound [6]: 0.024
IC50 (Cytochrome P450 2C8): > 10 µM
dose excreted [7]: < 1%
clearance [8]: 2270 mL/min
Drug metabolism (Cytochrome P450 2D6 [9]): 0.013 min⁻¹
Drug metabolism (Cytochrome P450 2C9 [10]): 0.0073 min⁻¹
inhibition (INH) (Cytochrome P450 3A [11]): Dose-dependent effect
Drug metabolism (Plasma [12]): metabolite_detected
inhibition at 72 h, 2.5 µM (CYP1A2): 40%
Structure (SMILES): CC(C)C[C@H](NC(=O)[C@H](CCc1ccccc1)NC(=O)CN1CCOCC1)C(=O)N[C@@H](Cc1ccccc1)C(=O)N[C@@H](CC(C)C)C(=O)[C@@]1(C)CO1 [CARFILZOMIB]
